{"data": "Published values collected from several papers", "target": "Mitogen-activated protein kinase kinase kinase 3 (MAP3K3, Homo sapiens, UniProt Q99759)", "One construct used (Q99759 1-626)": "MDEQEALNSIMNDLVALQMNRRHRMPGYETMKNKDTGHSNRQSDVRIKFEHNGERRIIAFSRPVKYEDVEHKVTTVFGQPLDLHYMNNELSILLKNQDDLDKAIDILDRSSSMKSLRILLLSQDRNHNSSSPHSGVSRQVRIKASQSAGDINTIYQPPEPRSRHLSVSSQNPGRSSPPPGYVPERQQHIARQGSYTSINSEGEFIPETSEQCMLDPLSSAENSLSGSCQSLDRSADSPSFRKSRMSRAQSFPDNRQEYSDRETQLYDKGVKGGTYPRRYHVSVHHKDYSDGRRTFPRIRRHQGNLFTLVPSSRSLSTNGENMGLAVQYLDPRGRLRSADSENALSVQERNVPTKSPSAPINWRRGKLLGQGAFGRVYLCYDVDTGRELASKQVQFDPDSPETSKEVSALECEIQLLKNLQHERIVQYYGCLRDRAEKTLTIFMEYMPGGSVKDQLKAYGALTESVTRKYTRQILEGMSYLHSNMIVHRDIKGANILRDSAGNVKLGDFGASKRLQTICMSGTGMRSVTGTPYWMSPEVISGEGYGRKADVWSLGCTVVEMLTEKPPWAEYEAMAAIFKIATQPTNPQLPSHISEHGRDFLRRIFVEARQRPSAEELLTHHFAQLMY", "note": "Protocols differ between the studies behind these lines."}
{"Compound": "C#Cc1cc(-c2cc(Nc3nc(N[C@@H](C)c4ccc(F)cn4)ncc3Cl)n[nH]2)ccc1C=O", "read-out": "enzyme activity", "mode": "inhibitor", "concentration": "0.2 µM", "endpoint": "inhibition", "result": "48.8%"}
{"Compound": "CO[C@@H]1[C@H](N(C)C(=O)c2ccccc2)C[C@H]2O[C@]1(C)n1c3ccccc3c3c4c(c5c6ccccc6n2c5c31)C(=O)NC4", "read-out": "enzyme activity", "mode": "inhibitor", "concentration": "1 µM", "endpoint": "inhibition", "result": "86%"}
{"Compound": "C1=C/COCc2cc(ccc2OCCN2CCCC2)Nc2nccc(n2)-c2cccc(c2)COC/1", "read-out": "binding", "concentration": "0.1 µM", "endpoint": "remaining binding", "result": "53%"}
{"Compound": "C[C@H]1CC[C@H](n2c3cnccc3c3cnc(Nc4ccc5c(n4)CCN(C(=O)CO)C5)nc32)CC1", "read-out": "binding", "method": "competition with immobilised ligand", "concentration": "1 µM", "endpoint": "remaining binding", "result": "81%"}
{"Compound": "CC(C)S(=O)(=O)c1ccc2nccc(Nc3ccc4sc(C5CCCC5)nc4c3)c2c1", "read-out": "enzyme activity", "mode": "inhibitor", "concentration": "1 µM", "endpoint": "activity vs control", "result": "105%"}
{"Compound": "CCCCC(=O)Nc1ccc(-c2ccc3ncn(CCC)c(=O)c3c2)cn1", "read-out": "binding", "method": "competition with immobilised ligand", "concentration": "0.5 µM", "endpoint": "remaining binding", "result": "100%"}
{"Compound": "Cc1cc(O)c(-c2ccc([C@@H](C)CN(C)C)cc2)c2c1[nH]c(=O)c1sccc12", "read-out": "enzyme activity", "mode": "inhibitor", "concentration": "0.1 µM", "endpoint": "inhibition", "result": "0.395%"}
{"Compound": "CC#CC(=O)N1CCC[C@H]1c1nc(-c2ccc(C(=O)Nc3ccccn3)cc2)c2c(N)nccn12", "read-out": "enzyme activity", "mode": "inhibitor", "concentration": "1 µM", "endpoint": "inhibition", "result": "25%"}
{"Compound": "CN1CCN(C(=O)c2ccc(NC(=O)Nc3ccc(N(C)c4ccnc(Nc5ccc(CS(C)(=O)=O)cc5)n4)cc3)cc2)CC1", "read-out": "binding", "method": "competition with immobilised ligand", "concentration": "1 µM", "endpoint": "remaining binding", "result": "57%"}
